CRFR2-BP ag: agonists of CRF-BP/CRF-R2 complex, primary screen, cell-based, HEK293, calcium dye fluorescence, uHTS. activation, % at 13.2 µM. 350,000 tested, 0.46% active. AID 588473, 2011. CRF-binding protein / CRF receptor 2 complex (human). calcium dye fluorescence (FLIPR); percent of saturating CRF peptide response;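 active = activation of at least 50%, plus an integration ratio under a set limit after plate pattern correction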
UCH37 DUB inh: inhibitors of human UCH37 deubiquitinase, primary screen, biochemical, Ub-AMC cleavage, fluorescence | 330,000 tested, 0.33% active | purified proteasome/UCH37 | AID 588478, 2011 | inhibition, % (test concentration not listed) | Ubiquitin carboxyl-terminal hydrolase isozyme L5 (Homo sapiens), Q9Y5K5;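 active = mean inhibition over replicate wells above about 20%, limit read from the data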
Target sequence (Q9Y5K5 whole entry, looked up): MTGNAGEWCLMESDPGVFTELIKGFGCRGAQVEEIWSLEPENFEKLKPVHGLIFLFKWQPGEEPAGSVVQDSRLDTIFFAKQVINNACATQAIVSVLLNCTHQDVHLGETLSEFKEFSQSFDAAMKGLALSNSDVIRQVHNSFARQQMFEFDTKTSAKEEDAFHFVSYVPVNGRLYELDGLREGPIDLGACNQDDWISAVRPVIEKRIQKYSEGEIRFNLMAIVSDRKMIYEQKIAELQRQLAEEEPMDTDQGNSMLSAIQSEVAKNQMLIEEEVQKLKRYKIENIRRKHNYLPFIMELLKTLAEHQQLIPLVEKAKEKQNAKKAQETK
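assay system = human UCH37 enzyme supplied as purified proteasome complex | amount = proteasome at 0.15 nM in the dispensed enzyme solution | schedule = 30 min compound-proteasome preincubation then 25 min substrate reaction, room temperature | measured by = fluorescence, ex 355 nm, em 460 nm | benchmarks = no-proteasome wells (full inhibition) and compound-free wells (no inhibition)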
Cardio protect: cardioprotection against H2O2-induced cell death, primary screen, uHTS, H9c2 cells, ATPLite luminescence; H9c2 cardiomyocytes, H2O2 injury protection, 2 h; protection from H2O2 cell death, % at 20 µM; 360,000 tested, 0.63% active; AID 588492, 2011;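 active = compounds giving at least 50% protection of heart cells from peroxide-induced death in the single-dose screen, raw or plate-pattern-corrected value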
CRFBP-R2 block: antagonists of CRF-BP/CRF-R2 complex, primary screen, cell-based, HEK293, calcium dye fluorescence, uHTS | CRF-induced calcium fluorescence | inhibition, % at 11.8 µM | 350,000 tested, 0.59% active;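 active = inhibition of the ligand-induced calcium signal above about 50% at the single tested concentration, limit read from the data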
iPSC survival up: enhancers of single-cell hiPSC survival, primary screen, ATPlite luminescence. AID 602274, 2012. 100% = ROCK inhibitor wells, 0% = DMSO. 360,000 tested, 0.044% active. survival enhancement, % at 20 µM; in the data active = survival enhancement above about 18%;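 also: cells exposed to compounds for 16 hours before the ATP read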
beta cell repl: inducers of MIN6 beta-cell proliferation, primary screen, ATP luminescence, uHTS; proliferation, % at 10 µM; MIN6 cells proliferation, ATPlite luminescence, 48 h; cells starved in 0.2% serum; 100% = growth in 10% serum; 330,000 tested, 0.29% active;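 active = compounds whose signal lies at least 3.5 SD above the mean of all wells on their plate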
Of the large screens only hits and unclear results are named; the others gave an inactive call. The list is not random: actives were taken first. Their share in the collection is about 2.1%.

COC(=O)/C=C1/S/C(=N/NC(=O)c2ccccc2OC)NC1=O	none
Cc1ccc2nc(C)c(C(=O)NN=Cc3ccco3)cc2c1	none (no result: CRFR2-BP ag, Cardio protect, CRFBP-R2 block, iPSC survival up, beta cell repl)
Cc1nc2ccccc2c2c(N)c3ccccc3n12	Cardio protect 65.7
C=CCN1C(=O)/C(=C2/Sc3ccccc3N2CC)SC1=S	none
CC(=O)NC(CCc1ccc(Cl)c(Cl)c1)c1cccc(O)c(=O)c1 (stereo unspecified)	Cardio protect 61.4 (no result: UCH37 DUB inh, beta cell repl)
O=C(CNC(=O)c1nc[nH]c1C(=O)N1CCc2ccccc2C1)OCc1ccccc1	Cardio protect 104.8
Nc1c(C(=O)NC2CCCC2)c2nc3ccccc3nc2n1N	Cardio protect 62
O=C(CN1CCN(S(=O)(=O)c2ccc(Br)cc2)CC1)NN=Cc1ccc(Br)s1	none (no result: CRFR2-BP ag, Cardio protect, CRFBP-R2 block, iPSC survival up, beta cell repl)
CC(=NNC(N)=S)c1cc2ccc(O)cc2oc1=O	none (no result: CRFR2-BP ag, Cardio protect, CRFBP-R2 block, iPSC survival up, beta cell repl)
O=C(CCn1cnc(-c2ccccc2)c1-c1ccccc1)N/N=C/c1ccccc1O	Cardio protect 56.6 (no result: UCH37 DUB inh)
CC(OC(=O)c1cc2c(ccc3ccccc32)oc1=O)c1nc2ccccc2s1 (stereo unspecified)	Cardio protect 68.8
CCOC(=O)C1CCN(C(=O)COC(=O)c2ccc([N+](=O)[O-])o2)CC1	UCH37 DUB inh 20
COc1ccccc1C=NNc1ccccc1[N+](=O)[O-]	none (no result: CRFR2-BP ag, Cardio protect, CRFBP-R2 block, iPSC survival up, beta cell repl)
CCOC(=O)NN=Cc1ccc(N(CC)CC)cc1O	none (no result: CRFR2-BP ag, Cardio protect, CRFBP-R2 block, iPSC survival up, beta cell repl)
Cc1sc2nc(CSCC(=O)N(CCC#N)c3ccccc3F)[nH]c(=O)c2c1C	Cardio protect 59
CCCn1c(NC(=O)c2ccc(Cl)c(S(=O)(=O)N3CCCC3)c2)nc2ccccc21	Cardio protect 61.3
CC(=O)Nc1ccc(Sc2ncccc2C(=O)Nc2ccc(OC(F)(F)F)cc2)cn1	CRFR2-BP ag 130.0
Nc1c(C(=O)NC2CCCC2)c2nc3ccccc3nc2n1/N=C/c1ccco1	Cardio protect 50 (no result: UCH37 DUB inh)
CCC1OC(=O)C(C)C(OC2C[C@@](C)(OC)C(O)C(C)O2)C(C)C(O[C@@H]2OC(C)CC(N(C)C)C2O)[C@](C)(O)CC(C)C(=NOCOCCOC)C(C)C(O)[C@]1(C)O (stereo partly specified)	CRFBP-R2 block 89
CC(CCc1ccco1)NC(=O)c1cccc2c1C(=O)N(C1CCCCC1)C2 (stereo unspecified)	CRFBP-R2 block 51 (no result: UCH37 DUB inh)
CC(/C=C/c1ccc2c(c1)OCO2)=NNC(=O)c1ccncc1	none (no result: CRFR2-BP ag, Cardio protect, CRFBP-R2 block, iPSC survival up, beta cell repl)
CC(=NNC(=O)c1cc(C)nc2ccccc12)c1cccs1	none (no result: CRFR2-BP ag, Cardio protect, CRFBP-R2 block, iPSC survival up, beta cell repl)
COc1cc(OC)nc(Oc2cc(C=NO)ccc2OC)n1	none (no result: CRFR2-BP ag, Cardio protect, CRFBP-R2 block, iPSC survival up, beta cell repl)
N#C/C(=C/c1ccc(N2CCOCC2)o1)c1ccc(Cl)cc1	none (no result: beta cell repl)
O=C(COc1nsnc1N1CCOCC1)N/N=C/c1ccccc1O	Cardio protect 72.9 (no result: UCH37 DUB inh)
O=C1C(F)=CC(COC(c2ccccc2)(c2ccccc2)c2ccccc2)OC1n1cc(F)c(=O)[nH]c1=O (stereo unspecified)	CRFR2-BP ag 54.9 (no result: UCH37 DUB inh, beta cell repl)
C#CCOCCOCCOCCNc1nc(N2CCN(C(=O)CCCCCCCCCCNC(=O)Cn3cc(C[C@@H](C)O)nn3)CC2)nc(N2CCN(C(=O)CCCCCCCCCCNC(=O)Cn3cc(C[C@@H](C)O)nn3)CC2)n1	Cardio protect 79.9
CC(C)(C)OC(=O)NCCCCCNC(=O)c1[nH]cnc1C(=O)Nc1ccccc1	none
CC(=NN1CCN(Cc2ccc(C)cc2)CC1)c1ccco1	none (no result: CRFR2-BP ag, Cardio protect, CRFBP-R2 block, iPSC survival up, beta cell repl)
CC(C)N1CCc2c(sc(NC(=O)c3ccc(C(=O)c4ccccc4)cc3)c2C(N)=O)C1	none (no result: UCH37 DUB inh)
O=C1C2C3C=CC(C3)C2C(=O)N1CCCO (stereo unspecified)	CRFBP-R2 block 69
O=C(COc1ccc2ccccc2c1)Nc1cccc(C(=O)Nc2ccccc2C(=O)O)c1	CRFBP-R2 block 59
Cc1ccc(CNc2ncnc3ccc(-c4ccc(CO)o4)cc23)o1	none (no result: CRFR2-BP ag, UCH37 DUB inh, CRFBP-R2 block, beta cell repl)
CCCN1C(=O)/C(=C\c2nc3ccccc3c(=O)[nH]2)c2ccccc21	Cardio protect 65.7 (no result: beta cell repl)
Cn1c(=O)c(Nc2ccc(Cl)cc2)c2c3c(cccc31)C(=O)c1ccccc1-2	CRFR2-BP ag 111.0 (no result: Cardio protect, iPSC survival up)
Cc1cc(C=Nn2cnnc2)c(C)n1-c1ccccc1	none (no result: CRFR2-BP ag, Cardio protect, CRFBP-R2 block, iPSC survival up, beta cell repl)
CC(C)N1CCc2c(sc(NC(=O)CCc3ccccc3)c2C(N)=O)C1	CRFR2-BP ag 62
Oc1c(Br)cc(Br)cc1C=Nn1c(-c2ccccc2)n[nH]c1=S	none (no result: CRFR2-BP ag, Cardio protect, CRFBP-R2 block, iPSC survival up, beta cell repl)
Cc1nc(N)sc1C(=O)NN=Cc1ccco1	none (no result: CRFR2-BP ag, Cardio protect, CRFBP-R2 block, iPSC survival up, beta cell repl)
COc1ccc(C(O)=C(C#N)c2nc3ccccc3n2C)cc1OC	none (no result: CRFR2-BP ag, Cardio protect, CRFBP-R2 block, iPSC survival up, beta cell repl)
Cc1cc(C)c[n+](-c2[nH]c(=O)sc2C=NN=C(N)[S-])c1	none (no result: CRFR2-BP ag, Cardio protect, CRFBP-R2 block, iPSC survival up, beta cell repl)
CC1CN(S(=O)(=O)c2ccc(C(=O)Nc3nnc(-c4ccccn4)o3)cc2)CC(C)O1 (stereo unspecified)	none
Cn1cccc1Cc1nnc(SCC(=O)N2CCN(c3ccccc3)CC2)n1-c1ccc(F)cc1	CRFBP-R2 block 52
O=C(c1ccc2c(c1)OCO2)C1CCCN(Cc2cc(F)ccc2-n2cccn2)C1 (stereo unspecified)	CRFR2-BP ag 56

Screening data: PubChem, several laboratories
